We go through seven compounds from ChEMBL document CHEMBL1157464, “1-[(3-Aryloxy-3-aryl)propyl]-1H-imidazoles, new imidazoles with potent activity against Candida albicans and dermatophytes. Synthesis, structure-activity relationship, and molecular modeling studies” (J Med Chem, 2008).

Values after ≈ are worked out from the molar mass of the structure shown.

Series [1] is described as follows: Cytotoxicity against human K562 cells after assessed as reduction of cell viability 24 hrs by MTT assay. The series is classed as cell-based. The gist of the method:
(§1)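 U937 and K562 cells, from ATCC, plated at 5 × 10^4/mL in phenol-red-free RPMI-1640 with 20% FBS and penicillin/streptomycin. Compounds added 2 h later at 25–100 µg/mL, then 24 h at 37 °C. MTT at 1 mg/mL for 3 h, formazan dissolved in isopropanol with 0.1 N HCl, absorbance read at 570 nm. CC50 is the concentration reducing viability by 50% versus the drug-free control.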

The nature of series [2]: Cytotoxicity against human U937 cells assessed as reduction of cell viability after 24 hrs by MTT assay. The class given is cell-based, U-937. The gist of the method: as §1
For series [3], the system named is Candida albicans. The series is described as follows: Antifungal activity against Candida albicans ATCC 10261 at 35 degC after 48 to 96 hrs by broth microdilution test. The series is classed as functional. The following applies: for MFC: Candida albicans, ATCC 10261, read-out: MFC. In a few lines: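 Minimal fungicidal concentration for Candida. […] MFC is the lowest concentration allowing fewer than two colonies (99% killing).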

Series [4] has as its system Candida albicans. The series is described as follows: Antifungal activity against Candida albicans ATCC 10261 at 35 degC after 48 hrs by broth microdilution test. The class given is functional. The following applies: Candida albicans, ATCC 10261, 48 h; for MIC: read-out: MIC; for MIC50: read-out: MIC50; for MIC90: read-out: MIC90. In a few lines:
(§2)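 Broth microdilution per NCCLS M27-A2. Stocks in 100% DMSO, diluted in RPMI 1640 with 0.165 M MOPS at pH 7.0; final range 0.25–128 µg/mL. Inoculum 1000–5000 cells/mL from SDA subcultures. […] C. parapsilosis ATCC22019 served as QC strain.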

In the next series the test system is Candida parapsilosis. The series is described as follows: Antifungal activity against Candida parapsilosis ATCC 22019 at 35 degC after 48 hrs by broth microdilution test. The class given is functional. The following applies: Lodderomyces parapsilosis, ATCC 22019, 48 h; for MIC: read-out: MIC; for MFC: read-out: MFC. The gist of the method: as §2
(Dilution methods test growth across graded concentrations, often in twofold steps.)

Series [5] has as its system Arthrodermataceae. The series can be described thus: Antifungal activity against dermatophytes at 28 degC after 48 to 96 hrs by broth microdilution test.
Series [6] deals with Arthrodermataceae. The series is described as follows: Antifungal activity against dermatophytes at 28 degC after 7 days by broth microdilution test. The series is classed as functional. As to conditions: 168 h. The gist of the method:
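Ten clinical isolates (two M. canis, five M. gypseum, three T. mentagrophytes) tested by NCCLS M38-A broth microdilution in MOPS-buffered RPMI 1640, pH 7.0, over 0.25–128 µg/mL. Conidial/hyphal suspension from PDA slants (28 °C, 7 days) adjusted to 65–70% transmittance at OD530, then diluted 1:50.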

Series [7] deals with Arthrodermataceae. The series can be described thus: Antifungal activity against dermatophytes at 28 degC after 5 days by broth microdilution test. As to conditions: for MFC: Arthrodermataceae.

Broadly, the CC50 is the concentration at which the toxic effect on the cells reaches its halfway point. Usually MFC stands for the smallest concentration meeting the test's criterion for killing the fungus. Broadly, the MIC is the lowest concentration that inhibits growth of the organism. As a reminder, the MIC50 is an inhibitory concentration at the 50% level, which refers to growth in some studies and to a panel of isolates in others. As usually defined, the MIC90 is an inhibitory concentration at the 90% level, which refers to growth in some studies and to a panel of isolates in others.

With `Cc1ccc(OC(Cn2ccnc2)c2ccc(Cl)cc2)cc1` (stereo not drawn), the CC50 at 24 h in series [1] stood at 99 µM. Besides, in series [2], the CC50 at 24 h came out at 150 µM. For the same compound, in the series on Candida albicans [3], the minimum fungicidal concentration (MFC) came to 32 µg/mL (≈ 102 µM). In addition, in the series on Candida albicans [4], the MIC was determined as 22.3 µg/mL (≈ 71.3 µM), the MIC50 is 16 µg/mL (≈ 51.2 µM) and the MIC90 was determined as 32 µg/mL (≈ 102 µM). For the same compound, in the series on Candida parapsilosis, the MIC worked out at 4 µg/mL (≈ 12.8 µM).
`Cc1ccc(C(CCn2ccnc2)Oc2cc(Cl)cc(Cl)c2)cc1` (stereo not drawn): the CC50 at 24 h in series [1] stood at 98 µM; in series [2] it was 160 µM. The MFC50 with Candida albicans [3] and in the series on Arthrodermataceae [5] was 16 µg/mL (≈ 44.3 µM) each time. Besides, the MFC90 with Candida albicans [3] stood at 64 µg/mL (≈ 177 µM); in the series on Arthrodermataceae [7] it was 16 µg/mL (≈ 44.3 µM). In addition, the MFC with Candida albicans [3] came out at 34.6 µg/mL (≈ 95.8 µM); with Candida parapsilosis, 8 µg/mL (≈ 22.1 µM); with Arthrodermataceae [7] it was 14.4 µg/mL (≈ 39.9 µM). Further, the MIC with Candida albicans [4] worked out at 11.9 µg/mL (≈ 32.9 µM); in the series with Candida parapsilosis, 1 µg/mL (≈ 2.77 µM); in the series on Arthrodermataceae [6] it was 5.6 µg/mL (≈ 15.5 µM). The figures for the MIC50 in the series on Candida albicans [4] and in the series with Arthrodermataceae [6] were 16 µg/mL (≈ 44.3 µM) and 4 µg/mL (≈ 11.1 µM), respectively. Further, the MIC90 in the series with Candida albicans [4] was 16 µg/mL (≈ 44.3 µM); against Arthrodermataceae [6] it was 8 µg/mL (≈ 22.1 µM).
As for `CC(C)c1ccc(OC(CCn2ccnc2)c2ccc(Cl)cc2)cc1` (stereo not drawn), the CC50 at 24 h in series [1] was determined as 138 µM. In addition, the CC50 at 24 h in series [2] worked out at 208 µM. In the series with Candida albicans [3], the MFC50 stood at 32 µg/mL (≈ 90.2 µM), the MFC90 was determined as 32 µg/mL (≈ 90.2 µM) and the MFC was 25.5 µg/mL (≈ 71.9 µM). Also, in the series with Candida albicans [4], the minimal inhibitory concentration (MIC) was 18.5 µg/mL (≈ 52.1 µM), the MIC50 was found to be 8 µg/mL (≈ 22.5 µM) and the MIC90 amounted to 32 µg/mL (≈ 90.2 µM). Further, in the series with Candida parapsilosis, the MFC is 32 µg/mL (≈ 90.2 µM) and the minimal inhibitory concentration (MIC) was found to be 8 µg/mL (≈ 22.5 µM).
`Clc1ccc(C(CCn2ccnc2)Oc2cc(Cl)cc(Cl)c2)cc1` (stereo not drawn): the results for the CC50 at 24 h in series [1] and in series [2] were 135 µM and 180 µM, respectively. For the same compound, the figures for the MFC50 against Candida albicans [3] and with Arthrodermataceae [5] were 16 µg/mL (≈ 41.9 µM) and 8 µg/mL (≈ 21 µM), respectively. In addition, the MFC90 in the series with Candida albicans [3] and in the series on Arthrodermataceae [7] was 16 µg/mL (≈ 41.9 µM) in each case. The MFC was 16.5 µg/mL (≈ 43.2 µM) in the series with Candida albicans [3], 4 µg/mL (≈ 10.5 µM) with Candida parapsilosis and 10 µg/mL (≈ 26.2 µM) in the series on Arthrodermataceae [7]. The MIC stood at 7.7 µg/mL (≈ 20.2 µM) with Candida albicans [4], 1 µg/mL (≈ 2.62 µM) in the series with Candida parapsilosis and 5 µg/mL (≈ 13.1 µM) against Arthrodermataceae [6]. Moreover, the figures for the MIC50 with Candida albicans [4] and against Arthrodermataceae [6] were 8 µg/mL (≈ 21 µM) and 4 µg/mL (≈ 10.5 µM), respectively. Also, the MIC90 with Candida albicans [4] was determined as 16 µg/mL (≈ 41.9 µM); in the series with Arthrodermataceae [6], 8 µg/mL (≈ 21 µM).
On to `CCc1ccc(OC(CCn2ccnc2)c2ccc(Cl)cc2)cc1` (stereo not drawn), for which the CC50 at 24 h in series [1] came to 185 µM. Moreover, in series [2], the CC50 at 24 h was found to be 265 µM. Besides, in the series with Candida albicans [3], the MFC50 came to 8 µg/mL (≈ 23.5 µM), the MFC90 was 16 µg/mL (≈ 46.9 µM) and the MFC was found to be 12.5 µg/mL (≈ 36.7 µM). In the series with Candida albicans [4], the MIC came to 6.5 µg/mL (≈ 19.1 µM), the MIC50 is 8 µg/mL (≈ 23.5 µM) and the MIC90 came out at 8 µg/mL (≈ 23.5 µM). Besides, in the series with Candida parapsilosis, the MFC was determined as 16 µg/mL (≈ 46.9 µM) and the MIC was 8 µg/mL (≈ 23.5 µM).
For `Cc1ccc(OC(CCn2ccnc2)c2ccc(Cl)cc2)c(C)c1` (stereo not drawn), in the series on Candida albicans [3], the MFC50 was found to be 32 µg/mL (≈ 93.9 µM), the MFC90 was found to be 32 µg/mL (≈ 93.9 µM) and the MFC is 28 µg/mL (≈ 82.1 µM). Also, in the series with Candida albicans [4], the MIC turned out to be 13.5 µg/mL (≈ 39.6 µM), the MIC50 is 16 µg/mL (≈ 46.9 µM) and the MIC90 is 16 µg/mL (≈ 46.9 µM). This compound came in with an MFC50 in the series with Arthrodermataceae [5] of 64 µg/mL (≈ 188 µM). In addition, in the series with Candida parapsilosis, the MFC was 32 µg/mL (≈ 93.9 µM) and the MIC came to 8 µg/mL (≈ 23.5 µM). For the same compound, in the series with Arthrodermataceae [6], the lowest concentration to inhibit growth (MIC) was 32.5 µg/mL (≈ 95.3 µM), the MIC50 was found to be 32 µg/mL (≈ 93.9 µM) and the MIC90 is 32 µg/mL (≈ 93.9 µM). In the series on Arthrodermataceae [7], this compound returned an MFC90 of 64 µg/mL (≈ 188 µM) and an MFC of 58 µg/mL (≈ 170 µM).
In the case of `CCc1ccc(OC(CCn2ccnc2)c2ccc(C)cc2)cc1` (stereo not drawn), the CC50 at 24 h in series [1] is 136 µM. For the same compound, the CC50 at 24 h in series [2] is 152 µM. In the series on Candida albicans [3], the MFC50 was 32 µg/mL (≈ 99.9 µM), the MFC90 was found to be 32 µg/mL (≈ 99.9 µM) and the MFC came out at 28 µg/mL (≈ 87.4 µM). In addition, in the series with Candida albicans [4], the MIC worked out at 8.7 µg/mL (≈ 27.2 µM), the MIC50 turned out to be 4 µg/mL (≈ 12.5 µM) and the MIC90 turned out to be 16 µg/mL (≈ 49.9 µM). In the series on Candida parapsilosis, the MFC amounted to 8 µg/mL (≈ 25 µM) and the MIC is 4 µg/mL (≈ 12.5 µM).
